Tested on: MS2 coat protein
Experiment: apparent Kd, MS2 coat protein; higher = weaker binding; RNA-MaP array; FMN 200 µM where present
In short: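 On Illumina sequencing-chip clusters, designs were transcribed by stalled E. coli RNA polymerase and titrated with SNAP-549-labelled MS2 coat protein (0.7 or 1.5 nM, doubling to 3 µM), without and then with constant ligand, in 100 mM Tris-HCl pH 7.5, 80 mM KCl, 4 mM MgCl2, BSA, DTT, yeast tRNA and Tween-20. Apparent Kd is the median of filtered per-cluster curve fits to green signal normalised to red-channel RNA signal and control-cluster median Fmax.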

[1] = designed as: OFF switch for flavin mononucleotide, no ligand
[2] = ligand present: flavin mononucleotide, designed as: OFF switch for flavin mononucleotide
[3] = designed as: ON switch for flavin mononucleotide, no ligand
[4] = ligand present: flavin mononucleotide, designed as: ON switch for flavin mononucleotide

Sequence | apparent Kd [1] | apparent Kd [2] | apparent Kd [3] | apparent Kd [4]
UUUGGGUCAGGAUAUUGUUAGUUUAGUUGUUUGUAUUAGUUCGAGAAGGGACAUGAGGAUCACCCAUGUGGUUA | 0.0705 µM | 0.0775 µM | – | –
AUCAGCUCGUCAGGAUAUACGUCACUGCGUCAGCAGUGUGGUGAGAUCACAUGAGGAUCACCCAUGUAGAAGGGACGAGCUGAU | 0.376 µM | 0.3 µM | – | –
GUGUAGUGAGGAUAUACAUGAGGAUCACCCAUGUGAAUAAGAUAGAAUAAGAUAAAGUGUAGAAGGCAUAGUGU | 0.0402 µM | 0.0315 µM | – | –
CGAACUAAGUAGAAGGCUGUCUUAAAAUAGGACAGAGGAUAUACAUGAGGAUCACCCAUGUACUCCUUUAAUAAGUUCGAAAUA | 0.00522 µM | 0.00613 µM | – | –
UGUAUACAGUCAGGAUAUCAUAGGUUGGUGCUUCUCCAGUGGUACAUGAGGAUCACCCAUGUUUAUGAGAAGGGACUAUUACCU | 0.00782 µM | 0.0151 µM | – | –
ACGCUUUGGGAGAAGGUACGUUAAUUAUUUUCCACAUGAGGAUCACCCAUGUAAGGAUAUCCCGGCGUGAAAUAGGCUACAGCA | 0.00671 µM | 0.00808 µM | – | –
CCAUGAACAGGAUAUCUUCCUCCGAACAUGAGGAUCACCCAUGUAACUGUGUAGCAUGACAGAGAAGGGUUUAUGG | 0.0995 µM | 0.0567 µM | – | –
AUGCUAGUGUGAGGAUAUACAUGAGGAUCACCCAUGUGUCCGAAGAACGGGACAUGACGUUCGUCGUAGAAGGUACAUUAGCAU | 0.0187 µM | 0.0468 µM | – | –
UCAGGCUUCGAGAAGGACAUGAGGAUCACCCAUGUGCGUGUAAAACAGCCAAAAGGCUGCAUCAUGUAGGAUAUCGGAGUCUGC | 0.279 µM | 0.192 µM | – | –
AAGUCUGGAUGAGGAUAUCAGCUGUAACUGGCGUCGACAUGAGGAUCACCCAUGUUGCUAUAGGGUGAGAAGGCAUUUGGGCAA | – | – | 0.0431 µM | 0.0288 µM
GGAUAGGACAGAGGAUAUACGUGCCAGAGAUACUAGCAAAAUUUCCUCACAUGAGGAUCACCCAUGUAGAAGGCUGUCCUAUCG | 0.0336 µM | 0.293 µM | – | –
ACAUUGUUACAGGAUAUCGUUGGUUUUAUCCUGCGAGAAGGGUAUACAUGAGGAUCACCCAUGUUAUCCUCAUU | 0.0187 µM | 0.0218 µM | – | –
UGUCGGAGCAGAGGAUAUACAUGAGGAUCACCCAUGUAAAUGGAAUAAGCCUGGAAACAGGCAAUGUAGAAGGCUGCUCCGACA | 0.069 µM | 0.628 µM | – | –
AGCUUGAGAGGAUAUACUUGAGUGAUAAAAGUCUGAUAACUACAUGAGGAUCACCCAUGUAGAAGGCUCUAGCA | 0.0183 µM | 0.0478 µM | – | –
GGGUGGCGUAUAGGAUAUAUGGUACAUGAGGAUCACCCAUGUACAUAUGAUGUUCAUGUUUGUGUAUAGAAGGAUACGUCGGGA | – | – | 0.00944 µM | 0.00886 µM
AAAGGCCGAGGAUAUACAUGAGGAUCACCCAUGUGGACUCUGCAGAAUUGAUACCUAGGUAGAAGGUGGACCGG | 0.0149 µM | 0.0152 µM | – | –
AUCCGACAUGAGGAUCACCCAUGUCAGGAUAUGGACUGACACCCAAAGGGUGGAGGAACCAGAAGGGACUGGGC | 0.036 µM | 0.0681 µM | – | –
UCGGCGCGAGGAUAUACGUUUGCGCUUUUUCGUUUUUGUGUACAUGAGGAUCACCCAUGUAGAAGGCGCGCCGC | 0.0164 µM | 0.0198 µM | – | –
AAAAAACAUGAGGAUCACCCAUGUAAAAAAAAUAGAGGAUAUGGGUGAUCCAAAAAAAAACCAGAAGGCUAAAAAA | – | – | 0.0182 µM | 0.0166 µM
AAUAAUCAGUAAGGAUAUACUAGCGAUUAGCUUGUAGAAGGUACAGUCUUAUGUAUAACAUGUUAACAUGAGGAUCACCCAUGU | – | – | 0.0629 µM | 0.0333 µM
AUCAUCCUAGGAUAUACAUGGAUAUACAUUCAUGUGGACCUACAUGAGGAUCACCCAUGUAGAAGGAGGAUGAU | 0.0334 µM | 0.0888 µM | – | –
GUAGCUAUCGGAGGAUAUUCAUGAUACAUGAGGAUCACCCAUGUUAAAGUGGGAGAAGGCCGAUAGCUACAAGAGCGAAAGCUC | – | – | 0.0448 µM | 0.00687 µM
AAGUCAGCAGGAUAUGCGAUGGUGGGCUAGGUAGCUUGCCCACAUGAGGAUCACCCAUGUAGAAGGGCUGGCUA | 0.072 µM | 0.0487 µM | – | –

Reference: the EternaBench riboswitch data
